Test results as given in ChEMBL document CHEMBL1150822, “Additional bioactive Lyso-PAF congeners from the sponge Spirastrella abata” (J Nat Prod, 2001).
Converted amounts (≈) assume the structure as drawn. Blank lines part the entries; values can stand above or below the compound they belong to. The source made the active and inactive calls. The calls are words filed in the database; no cut-off is given here.

Key:
[1] = (§1) Inhibition of cholesterol biosynthesis in human Chang cells; format: functional, cell-based
A549 = experiment: Cytotoxicity against human A549 cells after 48 hrs by SRB assay; format: functional; conditions: A549, 48 h, read-out: ED50 (the source's name)
Procedure, shortened: (§2)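 Rapidly growing cells were harvested and seeded at (1-2) × 10^4 cells/well, then preincubated for 24 h. Compounds dissolved in culture medium were added in triplicate, and cells were incubated for 48 h at 37 °C under 5% CO2. Cells were fixed with cold TCA and stained with 0.4% SRB in 1% acetic acid. Bound dye was solubilized in 10 mM unbuffered Tris base and absorbance read at 520 nm.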

SK-OV-3 = experiment: Cytotoxicity against human SKOV3 cells after 48 hrs by SRB assay; format: functional; conditions: SK-OV-3, 48 h, read-out: ED50 (the source's name); procedure, shortened: as §2
XF498 = experiment: Cytotoxicity against human XF498 cells after 48 hrs by SRB assay; format: functional; conditions: XF498, 48 h, read-out: ED50 (the source's name); procedure, shortened: as §2
HCT-15 = experiment: Cytotoxicity against human HCT15 cells after 48 hrs by SRB assay; format: functional; conditions: HCT-15, 48 h, read-out: ED50 (the source's name); procedure, shortened: as §2
SK-MEL-2 (Homo sapiens) = experiment: Cytotoxicity against human SK-MEL-2 cells after 48 hrs by SRB assay; conditions: SK-MEL-2, 48 h, read-out: ED50 (the source's name)
Chang = experiment: as §1; format: functional, cell-based

- IC50 [1]: 118 µg/mL (≈ 246 µM)
Structure (SMILES): CCCCCCCCCCC/C=C\CCCOC[C@H](O)COP(=O)([O-])OCC[N+](C)(C)C
- EC50 (A549): > 30 µg/mL
- EC50 (SK-OV-3): > 30 µg/mL
- EC50 (XF498): > 30 µg/mL
- EC50 (HCT-15): > 30 µg/mL
- EC50 (SK-MEL-2 (Homo sapiens)): > 30 µg/mL

- IC50 [1]: 102 µg/mL (≈ 213 µM)
Structure (SMILES): CCCCCCCCCCCC/C=C\CCOC[C@H](O)COP(=O)([O-])OCC[N+](C)(C)C
- EC50 (A549): > 30 µg/mL
- EC50 (SK-OV-3): > 30 µg/mL
- EC50 (XF498): > 30 µg/mL
- EC50 (HCT-15): > 30 µg/mL
- EC50 (SK-MEL-2 (Homo sapiens)): > 30 µg/mL

Structure (SMILES): COc1cccc2c1C(=O)c1c(O)c3c(c(O)c1C2=O)C[C@@](O)(C(=O)CO)C[C@@H]3O[C@H]1C[C@H](N)[C@H](O)[C@H](C)O1 [DOXORUBICIN]
- EC50 (A549): 0.02 µg/mL (≈ 0.0368 µM)
- EC50 (SK-OV-3): 0.11 µg/mL (≈ 0.202 µM)
- EC50 (XF498): 0.08 µg/mL (≈ 0.147 µM)
- EC50 (HCT-15): 0.04 µg/mL (≈ 0.0736 µM)
- EC50 (SK-MEL-2 (Homo sapiens)): 0.02 µg/mL (≈ 0.0368 µM)

Structure (SMILES): CCCCCCCCCCC/C=C\CC(COC[C@H](O)COP(=O)([O-])OCC[N+](C)(C)C)OC (some centres undefined)
- EC50 (A549): 6.3 µg/mL (≈ 12.4 µM)
- EC50 (SK-OV-3): 5.9 µg/mL (≈ 11.6 µM)
- EC50 (XF498): 4 µg/mL (≈ 7.85 µM)
- EC50 (HCT-15): 3.7 µg/mL (≈ 7.26 µM)
- EC50 (SK-MEL-2 (Homo sapiens)): 3.8 µg/mL (≈ 7.46 µM)

Structure (SMILES): CCCCCCCCCCCCCCC(COC[C@H](O)COP(=O)([O-])OCC[N+](C)(C)C)OC (some centres undefined)
- Activity (Chang): inactive
- EC50 (A549): 5.8 µg/mL (≈ 11.3 µM)
- EC50 (SK-OV-3): 5.7 µg/mL (≈ 11.1 µM)
- EC50 (XF498): 4.5 µg/mL (≈ 8.79 µM)
- EC50 (HCT-15): 5 µg/mL (≈ 9.77 µM)
- EC50 (SK-MEL-2 (Homo sapiens)): 5.2 µg/mL (≈ 10.2 µM)

Structure (SMILES): CCCCCCCCCCCCCCCCOC[C@@H](O)COP(=O)([O-])OCC[N+](C)(C)C
- Activity (Chang): inactive
- EC50 (A549): 5.5 µg/mL (≈ 11.4 µM)
- EC50 (SK-OV-3): 4.9 µg/mL (≈ 10.2 µM)
- EC50 (XF498): 4.9 µg/mL (≈ 10.2 µM)
- EC50 (HCT-15): 5.4 µg/mL (≈ 11.2 µM)
- EC50 (SK-MEL-2 (Homo sapiens)): 5.4 µg/mL (≈ 11.2 µM)
